The subject of one assay is Jurkat. The experiment in a line: In vitro inhibitory activity against Jurkat cell proliferation. It is filed as functional, cell-based. The note with it: Homo sapiens. A digest of the protocol:
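Human Jurkat T cells kept in FCS-supplemented RPMI; 5 × 10⁴ cells/well cultured 2 days in 200 μL RPMI with test compound. Proliferation read as [³H]thymidine incorporation at the end of culture.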

For assay [1], the species on record is Mus musculus. The experiment in a line: In vitro inhibitory activity against mouse mixed lymphocyte reaction (MLR). It is filed as functional. A digest of the protocol:
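Equal numbers of C57Bl/6 (H-2^b) and CBA/2 (H-2^k) spleen cells mixed; 4 × 10⁵ cells/well with serial dilutions (DMSO/water) in 200 μL complete RPMI, 4 days, 37 °C, 5% CO₂. Proliferation by [³H]thymidine incorporation.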

Assay [2] deals with Dihydroorotate dehydrogenase (quinone), mitochondrial (Homo sapiens, UniProt Q02127). The experiment in a line: In vitro inhibitory activity against human dihydroorotate dehydrogenase (DHODH).
Chain of Dihydroorotate dehydrogenase (quinone), mitochondrial (Q02127 whole entry): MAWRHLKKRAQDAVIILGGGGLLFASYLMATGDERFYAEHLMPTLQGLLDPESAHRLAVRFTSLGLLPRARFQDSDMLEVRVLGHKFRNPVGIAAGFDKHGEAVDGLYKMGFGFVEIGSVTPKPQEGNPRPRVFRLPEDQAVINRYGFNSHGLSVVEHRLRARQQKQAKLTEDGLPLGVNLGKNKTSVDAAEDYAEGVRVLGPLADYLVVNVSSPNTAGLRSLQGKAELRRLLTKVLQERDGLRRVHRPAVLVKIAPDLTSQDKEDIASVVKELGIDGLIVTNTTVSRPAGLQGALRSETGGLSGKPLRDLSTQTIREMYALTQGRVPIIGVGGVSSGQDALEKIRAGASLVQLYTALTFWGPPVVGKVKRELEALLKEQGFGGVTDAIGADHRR
The species named for assay [3] is Mus musculus. The experiment in a line: In vitro inhibitory activity against murine antibody response to T-cell independent B-cell antigen TNP-LPS (type I). Type of assay: functional. A digest of the protocol: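 C57Bl/6 nu/nu and C57Bl/6 spleen cells, 2 × 10⁵/well in duplicate, IMDM-ATL + 10% FCS with serial drug dilutions and optimal TNP-LPS, 4 days at 37 °C. Pooled supernatants went to ELISA on BSA-DNP plates, developed with biotin anti-mouse IgM, streptavidin-alkaline phosphatase and pNPP, read at 405/490 nm. % inhibition was taken relative to unstimulated (low) and stimulated (high) controls.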

pIC50: −log10 of the molar value.

Broadly, the pIC50 is the IC50 on a negative log10 scale, so that one unit is a factor of ten. Read a high pIC50 as a small IC50. As to `Cc1n[nH]c(N(C)c2ccc(C(F)(F)F)cc2)c1C#N`, the pIC50 in the assay with Jurkat was < 4.30; in the assay listed under Mus musculus [1], 4.63; in assay [2], < 4.30; in the assay filed under Mus musculus [3], 4.72.
On to `Cc1n[nH]c(Nc2ccc(C(F)(F)F)cc2)c1C#N`, for which the pIC50 was < 4.30 with Jurkat, 5.68 in the assay listed under Mus musculus [1], 5.59 in assay [2] and 5.28 in the assay listed under Mus musculus [3].
For `Cc1n[nH]c(Nc2ccc(C(C)(C)C)cc2)c1C#N`, in that order: 4.91, 5.12, 5.44 and 4.51.
For `Cc1n[nH]c(Nc2ccc(C(F)(F)F)cc2)c1C`, in that order: 4.37, 4.73, 4.65 and 4.84.
For `N#Cc1c(-c2ccncc2)n[nH]c1Nc1ccc(C(F)(F)F)cc1`, in that order: 4.97, 5.44, < 4.30 and 4.87.
In the case of `N#Cc1c(-c2ccco2)n[nH]c1Nc1ccc(C(F)(F)F)cc1`, the pIC50 (in assay [2]; in the assay listed under Mus musculus [3]) was < 4.30 in each case.
Consider `N#Cc1c(-c2ccccc2)n[nH]c1Nc1ccc(C(F)(F)F)cc1`, for which the pIC50 in assay [2] is < 4.30; in the assay filed under Mus musculus [3], 4.49.
Take `CCNc1[nH]nc(Nc2ccc(C(F)(F)F)cc2)c1C#N`: the negative logarithm of the IC50 (pIC50) is 4.41 with Jurkat, 5.12 in the assay filed under Mus musculus [1], < 4.30 in assay [2] and 4.77 in the assay listed under Mus musculus [3].
For `C/C(=N\N)c1c(C)n[nH]c1Nc1ccc(C(F)(F)F)cc1`, in that order: 4.39, 4.69, < 4.30 and 4.76.
On to `Cc1ccc(Nc2[nH]nc(C)c2C#N)cc1`, for which the pIC50 in assay [2] was 4.92; in the assay listed under Mus musculus [3], < 4.30.
For `Cc1n[nH]c(Nc2ccccc2C(F)(F)F)c1C#N`, in that order: < 4.30 and < 4.30.
Consider `Cc1n[nH]c(Nc2cc(C(F)(F)F)cc(C(F)(F)F)c2)c1C#N`, for which the pIC50 was 4.79 in the assay with Jurkat, 5.17 in the assay filed under Mus musculus [1], < 4.30 in assay [2] and 4.55 in the assay filed under Mus musculus [3].
Take `Cc1n[nH]c(Nc2cccc(C(F)(F)F)c2)c1C#N`: the pIC50 (in assay [2]; in the assay listed under Mus musculus [3]) was < 4.30 throughout.
For the compound `Cc1n[nH]c(Nc2c(F)cc(F)cc2F)c1C#N`, the negative-log IC50 (pIC50) in assay [2] was 4.65; in the assay listed under Mus musculus [3], 4.46.
For `N#Cc1c(-c2cccnc2)n[nH]c1Nc1ccc(C(F)(F)F)cc1`, in that order: < 4.30 and 4.57.
For `Cc1n[nH]c(Nc2ccc(C(F)(F)F)cc2)c1CO`, in that order: 5.57 and 4.67.
Consider `FC(F)(F)c1ccc(Nc2[nH]nc3c2CCCC3)cc1`, for which the pIC50 was 4.51 with Jurkat, 5.47 in the assay filed under Mus musculus [1], 5.21 in assay [2] and 4.86 in the assay filed under Mus musculus [3].
In the same order, the values of `Cc1n[nH]c(Nc2ccc(OC(F)(F)F)cc2)c1C#N` are 4.79, 6.35, 6.30 and 4.70.
Turning to `N#Cc1c(Nc2ccc(C(F)(F)F)cc2)n[nH]c1O`, the pIC50 (in assay [2]; in the assay listed under Mus musculus [3]) was < 4.30 in each case.
As for `Cc1oncc1C(=O)Nc1ccc(C(F)(F)F)cc1` [LEFLUNOMIDE], the negative logarithm of the IC50 (pIC50) is 4.38 in the assay with Jurkat, 5.13 in the assay filed under Mus musculus [1] and 5.29 in the assay listed under Mus musculus [3].
As for `O=C1CCCc2n[nH]c(Nc3ccc(C(F)(F)F)cc3)c21`, the pIC50 was 4.75 in the assay on Jurkat, 5.07 in the assay listed under Mus musculus [1], 5.19 in assay [2] and 4.78 in the assay filed under Mus musculus [3].
In the same order, the values of `CC(C)c1n[nH]c(Nc2ccc(C(F)(F)F)cc2)c1C#N` are < 4.30, 5.51, 5.40 and 5.33.
In the same order, the values of `N#Cc1c(Nc2ccc(C(F)(F)F)cc2)n[nH]c1N` are < 4.30, 5.43, < 4.30 and 4.83.
In the same order, the values of `Cc1n[nH]c(Nc2ccc([N+](=O)[O-])cc2)c1C#N` are < 4.30, 5.37, 5.05 and 5.19.
On to `Cc1n[nH]c(NCc2ccc(C(F)(F)F)cc2)c1C#N`, for which the pIC50 with Jurkat was < 4.30; in the assay filed under Mus musculus [1] it was 4.39; in assay [2], < 4.30; in the assay filed under Mus musculus [3], 4.77.
For the compound `Cc1n[nH]c(Nc2ccc(C(F)(F)F)c(Br)c2)c1C#N`, the pIC50 in assay [2] is < 4.30; in the assay filed under Mus musculus [3], 4.68.
For the compound `Cc1n[nH]c(Nc2ccc(F)cc2)c1C#N`, the pIC50 with Jurkat was < 4.30; in the assay filed under Mus musculus [1], 5.13; in assay [2], 4.71; in the assay filed under Mus musculus [3] it was 5.04.
For `N#Cc1c(C2CCCC2)n[nH]c1Nc1ccc(C(F)(F)F)cc1`, in that order: 4.50, 5.54, < 4.30 and 4.65.
`N#Cc1c(-c2cccs2)n[nH]c1Nc1ccc(C(F)(F)F)cc1`: the pIC50 (in assay [2]; in the assay listed under Mus musculus [3]) was < 4.30 throughout.
On to `Cc1cc(Nc2ccc(C(F)(F)F)cc2)[nH]n1`, for which the pIC50 with Jurkat is < 4.30; in the assay listed under Mus musculus [1] it was 4.78; in assay [2], 4.78; in the assay listed under Mus musculus [3], 4.58.
On to `Cc1n[nH]c(Nc2ccccc2)c1C#N`, for which the pIC50 (in the assay with Jurkat; in the assay filed under Mus musculus [1]; in assay [2]; in the assay filed under Mus musculus [3]) was < 4.30 each time.
With `Cc1n[nH]c(Nc2ccc(C#N)cc2)c1C#N`, the pIC50 in the assay with Jurkat was < 4.30; in the assay filed under Mus musculus [1], 5.22; in assay [2], 5.49; in the assay listed under Mus musculus [3], 4.94.
As to `C/C=C/C[C@@H](C)[C@@H](O)[C@H]1C(=O)N[C@@H](CC)C(=O)N(C)CC(=O)N(C)[C@@H](CC(C)C)C(=O)N[C@@H](C(C)C)C(=O)N(C)[C@@H](CC(C)C)C(=O)N[C@@H](C)C(=O)N[C@H](C)C(=O)N(C)[C@@H](CC(C)C)C(=O)N(C)[C@@H](CC(C)C)C(=O)N(C)[C@@H](C(C)C)C(=O)N1C` [CYCLOSPORINE], the pIC50 in the assay with Jurkat was < 5.00.
Regarding `CC(C)(C)c1[nH]nc(Nc2ccc(C(F)(F)F)cc2)c1C#N`, the pIC50 was < 4.30 in the assay on Jurkat, 5.28 in the assay listed under Mus musculus [1], < 4.30 in assay [2] and 5.24 in the assay listed under Mus musculus [3].
Consider `Cc1nn(C)c(Nc2ccc(C(F)(F)F)cc2)c1C#N`, for which the pIC50 with Jurkat was 4.33; in the assay listed under Mus musculus [1], 4.79; in assay [2] it was < 4.30; in the assay listed under Mus musculus [3] it was 4.64.
As to `Cc1n[nH]c(Nc2ccc(C(F)(F)F)cc2)c1-c1ccccc1`, the results for the pIC50 (in assay [2]; in the assay listed under Mus musculus [3]) were < 4.30 and 4.53, respectively.
Regarding `CCOC(=O)c1c(C)n[nH]c1Nc1ccc(C(F)(F)F)cc1`, the pIC50 in assay [2] was < 4.30; in the assay filed under Mus musculus [3], 4.62.
In the same order, the values of `Cc1n[nH]c(Nc2ccc(N)cc2)c1C#N` are < 4.30 and < 4.30.

These data come from ChEMBL document CHEMBL1131088 (J Med Chem, 1998).
